Test results taken from article PMC7009771 (EFSA Journal, 2018).
In brackets after ≈: the same amount, converted by molar mass. Entries after “also recorded” stand apart in the source; their conditions may differ. Like-named read-outs stand apart in the source and are kept apart here.

Key:
bone marrow of CD-1 mice = conditions: ref WIL Research (2013a), cited from earlier work
[1] = carcinogenic potential; ref EC SCCS, 2012, EFSA ANS Panel, 2017; cited from earlier work
hERG ion channel = conditions: 10 μM; ref AVIVA, 2012; cited from earlier work
[2] = 24 h at 100°C, ref Senomyx, 2015, cited from earlier work
CD [Crl:CD(SD)] rats [3] = conditions: 28 days, gavage, rats males and females; ref Charles River (2013); cited from earlier work
CD [Crl:CD(SD)] rats [4] = conditions: 90 days, gavage, rats males and females; ref Charles River (2014); cited from earlier work
[5] = tested on: human peripheral blood lymphocytes (HPBL); conditions: ref Nucro-Technics (2013b), cited from earlier work; for relative cell growth (RCG) (test vs. solvent control) / relative mitotic index (RMI) (test vs. solvent control): 3-h exposure without S9-mix
[6] = in vitro; ref CiToxLab, 2014; cited from earlier work
humans = conditions: 112 subjects completed, ref Harrison Research Laboratories, 2014a,b; cited from earlier work
Balb/c 3T3 cells = conditions: based on 3T3 NRU test; ref CeeTox, 2013; cited from earlier work
[7] = ref Senomyx, 2015, cited from earlier work
CYP2C19 [8] = conditions: 10 μM (~ […]), pooled human liver microsomes; ref Absorption Systems, 2013a; cited from earlier work
CYP2C19 [9] = conditions: human liver microsomes; ref Absorption Systems, 2013b; cited from earlier work
CD [Crl:CD(SD)] rats [10] = assay: 90-day oral toxicity study in rats; format: in vivo
In short: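 Candidate substance given by oral gavage to CD rats of both sexes for 13 weeks at up to 100 mg/kg bw per day, with doses chosen from a 28-day dietary range-finder. Margin of safety derived from the 90-day NOAEL against APET exposure estimates: chronic 3.8 (adult) or 9.5 (child) µg/kg bw per day, and acute 0.076 mg/kg bw for a 3-year-old child.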

[11] = heated for 24 h at 110°C; ref Senomyx, 2015; cited from earlier work
[12] = tested on: 67 receptor binding assays for G-protein coupled receptors (GPCRs), ion channels, nuclear receptors and transporters; conditions: significant = ≥ 50% inhibition or stimulation; 67 assays; ref Ricerca, 2012; cited from earlier work
[13] = tested on: Keratinocyte ARE-Reporter Cell Line KeratinoSens; conditions: in vitro; ref IIVS, 2013; cited from earlier work
[14] = Nitrosation rate constant; conditions: pH 3.4; estimated from kDMA by correction for the pKa difference
[15] = tested on: bone marrow of Hsd:ICR (CD-1) mice; conditions: cited from earlier work; for maximum tolerated dose (MTD): range-finder, oral gavage, ref BioReliance, 2014
[16] = tested on: human peripheral blood lymphocytes (HPBL); conditions: ref BioReliance (2013b), cited from earlier work; for Chromosome aberration result (structural aberrations): 4 + 16 h in the absence of S9-mix
[17] = tested on: S. Typhimurium strains TA98, TA100, TA1535 and TA1537 and E. coli strain WP2 uvrA; conditions: up to 5,000 μg/plate, ref BioReliance (2013a), cited from earlier work; for Bacterial reverse mutation result: plate incorporation, with and without metabolic activation
[18] = 3-h exposure with S9-mix, 1.3 μg/mL
[19] = 3-h exposure with S9-mix, 2.5 μg/mL
[20] = 3-h exposure with S9-mix, 5.0 μg/mL
[21] = 20-h exposure without S9, 23 μg/mL
[22] = 20-h exposure without S9, 39 μg/mL
[23] = 20-h exposure without S9, 65 μg/mL
[24] = 20-h exposure without S9, 110 μg/mL

## O=P1(N(CCCl)CCCl)NCCCO1 (stereo not shown) [CP, Cyclophosphamide monohydrate, reference compound]
Bone marrow of CD-1 mice; positive control, 60 mg/kg bw per day
  frequency of MNPCEs, positive control: statistically significant increase

## CN(C)N=O [DMNA, dimethylnitrosamine]
[1]
  BMDL10: 27 μg/kg bw per day

## Cc1ccc(OCC(=O)N(Cc2cccs2)c2ccn[nH]2)cc1 [FL‐no: 16.133, 2‐(4‐methylphenoxy)‐N‐(1H‐pyrazol‐3‐yl)‐N‐(thiophen‐2‐ylmethyl)acetamide]
hERG ion channel
  inhibition of hERG ion channel current: < 10%
[2]; aqueous citric buffer pH 2.8
  percentage remaining: 90.1%
[2]; aqueous citric buffer pH 4.0
  percentage remaining: 97.2%
[2]; phosphoric acid buffer pH 7.1
  percentage remaining: 83.5%
CD [Crl:CD(SD)] rats [3]
  Result: NOEL: NOEL: ≥ 100 mg/kg bw per day
CD [Crl:CD(SD)] rats [4]
  Result: NOEL: NOEL: ≥ 100 mg/kg bw per day
[5]; [18]
  relative cell growth (RCG): 109%
  relative mitotic index (RMI): 61%
[5]; [19]
  relative cell growth (RCG): 100%
  relative mitotic index (RMI): 55%
[5]; [20]
  relative cell growth (RCG): 121%
  relative mitotic index (RMI): 45%
[5]; 3-h exposure with S9-mix, 10 μg/mL
  relative cell growth (RCG): 130%
[5]; 3-h exposure with S9-mix, 20 μg/mL
  relative cell growth (RCG): 97%
[5]; 3-h exposure with S9-mix, 40 μg/mL
  relative cell growth (RCG): 84%
[5]; 3-h exposure with S9-mix, 80 μg/mL
  relative cell growth (RCG): 60%
[5]; 3-h exposure with S9-mix, 160 μg/mL
  relative cell growth (RCG): 11%
[5]; 35 μg/mL
  relative cell growth (RCG) (test vs. solvent control): 108%
  relative mitotic index (RMI) (test vs. solvent control): 102%
[5]; 58 μg/mL
  relative cell growth (RCG) (test vs. solvent control): 93%
  relative mitotic index (RMI) (test vs. solvent control): 88%
[5]; 97 μg/mL
  relative cell growth (RCG) (test vs. solvent control): 98%
  relative mitotic index (RMI) (test vs. solvent control): 110%
[5]; 160 μg/mL
  relative cell growth (RCG) (test vs. solvent control): 60%
  relative mitotic index (RMI) (test vs. solvent control): 48%
[5]; 270 μg/mL
  relative cell growth (RCG) (test vs. solvent control): 18%
[5]; [21]
  relative cell growth (RCG): 100%
  relative mitotic index (RMI): 106%
[5]; [22]
  relative cell growth (RCG): 97%
  relative mitotic index (RMI): 82%
[5]; [23]
  relative cell growth (RCG): 60%
  relative mitotic index (RMI): 57%
[5]; [24]
  relative cell growth (RCG): 56%
  relative mitotic index (RMI): 0%
[5]; 20-h exposure without S9, 180 μg/mL
  relative cell growth (RCG): 19%
[6]
  skin sensitisation potential, DPRA: may exhibit a skin sensitisation potential
humans
  skin sensitisation, HRIPT result: negative result
Balb/c 3T3 cells
  phototoxic potential (Panel conclusion): does not anticipate that [FL‐no: 16.133] has a phototoxic potential
[7]; 95% ethanol
  Solubility in ethanol: > 308 mM
[7]; pH = 7
  Solubility in water: 0.12 mM (≈ 0.0393 mg/mL)
[7]
  Solubility in triacetine: 40.47 mM (≈ 13.3 mg/mL)
Bone marrow of CD-1 mice; CD-1 mice, 1,000-2,000 mg/kg bw per day
  ratio PCEs/TE (bone marrow toxicity) vs vehicle control: No decrease
Bone marrow of CD-1 mice; CD-1 mice, gavage, 1,000, 1,500 and 2,000 mg/kg bw per day, three consecutive days
  Micronucleus assay result (incidence of MNPCEs): No statistically significant increases; also recorded: Negative
Bone marrow of CD-1 mice; CD-1 mice, gavage, up to 2,000 mg/kg bw per day
  clinical signs of toxicity: No clinical signs of toxicity
CYP2C19 [8]
  CYP2C19 inhibition: significant inhibition
CYP2C19 [9]
  time-dependent inhibition of CYP2C19: No evidence of time‐dependent CYP inhibition
CD [Crl:CD(SD)] rats [10]; Adult, 90-day NOAEL 100 mg/kg bw per day vs chronic APET 3.8 μg/kg bw per day
  Margin of safety: 26,300
CD [Crl:CD(SD)] rats [10]; Child, 90-day NOAEL 100 mg/kg bw per day vs chronic APET 9.5 μg/kg bw per day
  Margin of safety: 10,500
CD [Crl:CD(SD)] rats [10]; children, 90-day NOAEL vs maximum acute dietary exposure about 0.08 mg/kg bw
  MoE, acute exposure: more than 1,000
[11]
  Dry powder stability: stable
[12]
  responses in lead profiling receptor screen: No significant responses
[13]
  skin sensitisation potential, KeratinoSens Assay: may exhibit a skin sensitisation potential

## c1csc(CNc2cc[nH]n2)c1 [M179, N‐(thiophen‐2‐ylmethyl)‐1H‐pyrazol‐3‐amine]
[14]
  rate constant of nitrosation (kM179), estimated: 0.0017 × 10^−4 M^−2s^−1

## COS(C)(=O)=O [MMS, methyl methanesulfonate, reference compound]
[15]; positive control, 40 mg/kg bw per day on days 2 and 3, ref BioReliance (2014)
  frequency of MNPCEs, positive control: statistically significant increases

## Cl.c1csc(CNc2cc[nH]n2)c1 [S1140, N‐(Thiophen‐2‐ylmethyl)‐1H‐pyrazol‐3‐amine, hydrochloride salt]
[16]; hydrochloride salt (M179)
  Chromosome aberration result (structural aberrations): Positive ^e
[16]
  Chromosome aberration result (structural aberrations): induced chromosomal aberrations
[16]; 4 + 16 h treatment in the presence of S9-mix, 100-1,840 μg/mL
  structural chromosomal aberrations: No statistically significant or concentration‐related increases in structural chromosomal aberrations
[16]; any of the treatment conditions
  polyploidy: No statistically significant or concentration‐related increases in polyploidy
[17]
  Bacterial reverse mutation result: did not show mutagenicity
[17]; hydrochloride salt (M179)
  Bacterial reverse mutation result: Negative ^a
[17]; two studies
  precipitate / background lawn toxicity: Neither precipitate nor background lawn toxicity was observed in the two studies performed

## O=S(=O)(O)O.c1csc(CNc2cc[nH]n2)c1.c1csc(CNc2cc[nH]n2)c1 [S2312, hemisulfate salt of N‐(thiophen‐2‐ylmethyl)‐1H‐pyrazol‐3‐amine]
[15]; mice, 125-1,000 mg/kg bw per day, gavage, ref BioReliance (2014)
  clinical signs observed: piloerection (at all dose levels), lethargy (at 500 and 1,000 mg/kg bw per day), prostration, irregular breathing and crusty eyes (at 1,000 mg/kg bw per day in female mice)
[15]; mice, any dose level up to 1,000 mg/kg bw per day, ref BioReliance (2014)
  mortality: No mortality
[15]; female mice
  maximum tolerated dose (MTD): 1,000 mg/kg bw per day
[15]; male mice
  maximum tolerated dose (MTD): 500 mg/kg bw per day
